A short description of series [1]: Stability of AcLys-AcA in solvents. Type of series: physicochemical.
A short description of series [2]: Chemical reaction of AcA with AcLys, adduct determined by HPLC-MS/MS. It counts as physicochemical. In short, it runs like this: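 AcA was at 10 μM; the mixture was shaken at 600 rpm to mimic the microsomal incubation matrix and sampled over time. AcLys-AcA was measured by HPLC-ESI⁺-MS/MS. n = 3, mean ± standard deviation.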
In a further series the test system is pRH. Put plainly: GSH depletion in pRH after exposure to 2-MF. Type of series: cell-based, rat. Conditions: data not shown.
The subject of a further series is HepG2 cells. Put plainly: GSH depletion in HepG2 cells after exposure to 2-MF. Type of series: cell-based. Conditions: data not shown.
Series [3] is described as follows: Cytotoxicity via cell viability using resazurin reduction in pRH. Type of series: cell-based. Conditions: male, Wistar, rat, primary rat hepatocytes.
The subject of series [4] is human liver microsomes (HLM). Type of series: in vitro ADME. Conditions: 10 min. The procedure, abridged: (§1)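 Pooled liver microsomes (male Sprague–Dawley rat; mixed-gender human) at 1.0 mg protein/mL in 50 mM phosphate or Tris buffer with 3 mM MgCl₂ and 4 mM AcLys trap. Preincubated with 2-MF (10–750 μM) for 5 min at 37 °C, NADPH-started, 10 min. Stopped with cold MeCN containing 1 μM AcLys-BDA; AcLys-AcA by HPLC-MS/MS. Kinetics fitted biphasically; heat-inactivated and no-NADPH controls; n = 3–6.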

The test system of series [5] is rat liver microsomes (RLM). Conditions: ref Ravindranath and Boyd (1985) [9], cited from earlier work; for Km: RLM.
For series [6], the system named is rat liver microsomes (RLM). Type of series: in vitro ADME. Conditions: RLM, untr.; II) low substrate concentrations (10 and 100 μM 2-MF); 10 min. In short, it runs like this: as §1
Series [7] deals with CYP 2E1 (Homo sapiens, UniProt P05181). It counts as in vitro ADME. Conditions: Supersomes CYP 2E1, 100 and 500 μM 2-MF, 10, 30 or 60 min; negative control without NADPH.
In series [8] the test system is primary rat hepatocytes (pRH). Put plainly: Adduct formation. It counts as in vitro ADME. Conditions: for AcCys-AcA formation in cell supernatants / formation of AcLys-AcA in cell supernatants: pRH incubated with 2-MF (10–1000 μM) or AcA (0.1–5 μM), 1–48 h; for AcLys-AcA in cell supernatant compared to the negative control: pRH. In short, it runs like this:
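Hepatocytes came from adult male Wistar rats (150–250 g) and were used only at ≥80% viability. Cells were seeded at 1 million cells/mL on collagen-coated dishes, allowed 3 h to attach, then PBS-washed. Incubation was at 37 °C, 5% CO₂ with test compound for 1, 6, 18, 24 or 48 h. Supernatants got 1 μM final AcLys-BDA internal standard, SPE cleanup, then UHPLC-ESI⁺-MS/MS (MRM m/z 269.2/164.2). Untreated negative control; n = 3–6.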

The test system of series [9] is human liver microsomes (HLM). Conditions: 50 μM furan, ref Gates et al. (2012) [30]; cited from earlier work.
Series [10] concerns CYP 2E1. Conditions: ref Peterson et al. (2005) [32]; cited from earlier work.
Series [11] deals with rat liver microsomes (RLM). Conditions: pretr., ref Peterson et al. (2005) [32]; cited from earlier work.
The subject of series [12] is rat liver microsomes (RLM). Conditions: untr., 50 μM furan, ref Gates et al. (2012) [30]; cited from earlier work.
The subject of series [13] is CYP 2E1. Conditions: cited from earlier work.
Series [14] is described as follows: Chemical reaction of AcA with AcCys, adduct determined by HPLC-MS/MS. It counts as physicochemical. Conditions: AcA (1 μM) with AcCys (4 mM) in water, 37 °C. In short, it runs like this:
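Mixture shaken at 600 rpm and sampled over incubation time. Adduct was detected by HPLC-ESI⁺-MS/MS on a Synergi Hydro-RP column with a formic acid/acetonitrile gradient, MRM quantifier m/z 241.9/112.9, and reported as peak area (AUC). n = 3, mean ± standard deviation.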

[15] abbreviates: 20 or 400 μM furan, ref Gates et al. (2012) [30].

Read-outs that look alike come from different tables or passages of the source.

Sequence of CYP 2E1 (Homo sapiens, UniProt P05181) (P05181 whole entry): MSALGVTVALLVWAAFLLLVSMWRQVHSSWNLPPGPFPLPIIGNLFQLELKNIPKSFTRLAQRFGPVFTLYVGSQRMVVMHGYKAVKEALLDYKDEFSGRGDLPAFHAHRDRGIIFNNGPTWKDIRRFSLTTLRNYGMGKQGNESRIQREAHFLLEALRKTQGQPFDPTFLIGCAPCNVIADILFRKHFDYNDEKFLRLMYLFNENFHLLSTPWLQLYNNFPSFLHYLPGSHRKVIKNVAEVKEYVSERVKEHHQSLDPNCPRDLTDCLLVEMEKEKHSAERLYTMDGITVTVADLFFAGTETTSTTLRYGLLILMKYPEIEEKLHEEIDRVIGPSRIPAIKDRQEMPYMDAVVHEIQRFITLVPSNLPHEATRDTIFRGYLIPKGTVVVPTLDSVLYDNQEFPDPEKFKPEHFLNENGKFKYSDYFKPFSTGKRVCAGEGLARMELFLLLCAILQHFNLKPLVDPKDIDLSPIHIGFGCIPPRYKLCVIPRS

With `CC(=O)N[C@@H](CCCCN1C(=O)C=CC1C)C(=O)O` (stereo partly drawn) [AcLys-AcA, L-2-Acetamido-6-(2-methyl-5-oxo-2,5-dihydro-1H-pyrrol-1-yl)hexanoic Acid], the “stability (NMR)” value in [1] (in organic solvents) was “unstable”. The “stability of NMR and MS signals” value in series [1] (in water) is given as “stable”. The “stability of adduct yield” value in [2] (reaction mixture of AcA with AcLys (4 mM) in K2HPO4 buffer pH 7.4, 37 °C) is on record as “stable for up to 24 h”.
As for `Cc1ccco1` [2-MF, 2-Methylfuran], the “depletion of GSH” value in the series with pRH and in the series with HepG2 cells was “no depletion of GSH” throughout. The compound also gave a concentration giving a half-maximal response (EC50) at 24 h in series [3] of 551 ± 53.1 µM. Also, the vmax in series [4] (HLM; I) high substrate concentrations (250, 500, 750 μM 2-MF)) is recorded as 0.88 μmol/(mg prot.·min); in [4] (HLM; II) low substrate concentrations (10 and 100 μM 2-MF)), 0.12 μmol/(mg prot.·min); in [5] (RLM from untreated rats, Eadie-Hofstee), 0.53 μmol/2 mg microsomal protein/min; in [5] (rats pretreated with phenobarbital) it was 0.81 μmol/2 mg microsomal protein/min; in series [6], 0.09 μmol/(mg prot.·min). Besides, the Km in series [5] (pretr. (phenobarbital)) is 463 µM; in series [5] (untr., 2.5–20 mM total 2-MF), 1420 µM. Also, the “AcA formation compared to the negative control” value on CYP 2E1 [7] is given as “significant formation of AcA”. In addition, the “AcCys-AcA formation in cell supernatants” value in series [8] is recorded as “No evidence of AcCys-AcA formation”. For the same compound, the “formation of AcLys-AcA in cell supernatants” value in series [8] is given as “detected”. For the same compound, the “AcLys-AcA in cell supernatant compared to the negative control” value in series [8] (100 μM 2-MF, 1 h) was “significant increase”.
On to `c1ccoc1` [Furan], for which the vmax is on record as 0.0013 μmol/(mg prot.·min) in [9]; 0.0016 μmol/(mg prot.·min) in series [12]; 34 ± 4 pmol BDA/pmol CYP/min with CYP 2E1 [13] (20 or 400 μM furan, ref [30]). Also, the Ecat in the series with CYP 2E1 [10] is 3.9e-1; in the series on CYP 2E1 [13] (ref Gates et al. (2012) [30]) it was 1.4. Moreover, the Michaelis constant (Km) in the series with CYP 2E1 [10] was 65.1 ± 16.4 µM; in series [11], 18.5 ± 6.8 µM; in the series on CYP 2E1 [13] (setting [15]), 24 ± 13 µM. Moreover, the figures for the kcat in the series on CYP 2E1 [10] and in the series with CYP 2E1 [13] (setting [15]) were 26 μmol/(μmol CYP·min) and 34 ± 4 μmol/(μmol CYP·min), respectively.
In the case of `CC(=O)C=CC=O` [AcA, 3-acetylacrolein], the “time to completion of adduct formation” value in series [14] is given as less than 1 min; in series [2] (AcA (1; 10 μM) with AcLys (4 mM) in K2HPO4 buffer (50 mM, pH 7.4), 37 °C) it was less than 1 min. The compound also came in with an EC50 at 24 h in series [3] of 8.5 ± 1.3 µM. For the same compound, in series [8], the “AcCys-AcA formation in cell supernatants” value was “No evidence of AcCys-AcA formation”. Moreover, in series [8], the “formation of AcLys-AcA in cell supernatants” value is “detected”. Also, the “AcLys-AcA in cell supernatant compared to the negative control” value is reported as “differed significantly” in series [8] (0.5 μM AcA, 48 h) and “highly significant increase” in series [8] (5 μM AcA, all time points (1–48 h)).
